pIC50: −log10 of the molar value. The source made the active and inactive calls. The rule behind the calls is not given here.
What was measured:
[1] = system: MCF7; test: Cytotoxicity against human MCF7 cells by MTS assay after 24 hrs; format: functional, cell-based; conditions: MCF7, 24 h
[2] = system: HCT-116; test: Cytotoxicity against human HCT116 cells by MTS assay after 24 hrs; format: functional, cell-based; conditions: HCT-116, 24 h
[3] = system: Jurkat; test: Cytotoxicity against human Jurkat cells by MTS assay after 24 hrs; format: functional, cell-based
[4] = organism: Bos taurus; test: Inhibition of bovine neuronal tubulin polymerization at 10 uM
Outline: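 Polymerization followed 1 h at 37 °C by fluorescence, ex 360 ± 10 nm / em 440 ± 10 nm. Duplicate wells.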

[5] = system: U-937; test: Cytotoxicity against human U937 cells by MTS assay after 24 hrs; format: functional, cell-based; conditions: U-937, 24 h
[6] = Cytotoxicity against human […] cells by MTS assay after 24 hrs; format: functional, cell-based
[7] = system: A-375; test: Cytotoxicity against human A375 cells by MTS assay after 24 hrs; format: functional, cell-based; conditions: A-375, 24 h
[8] = system: PC-3; test: Cytotoxicity against human PC3 cells by MTS assay after 24 hrs; format: functional, cell-based; conditions: PC-3, 24 h
[9] = system: U-937; test: Effect on U937 cell morphology assessed as irregular membrane protrusions at 0.39 ug/ml after 24 hrs; format: functional, cell-based; conditions: Homo sapiens
Outline: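 U937 cells (1.0 × 10⁴) exposed to compounds at 0.39 µg/mL for 24 h, with DMSO vehicle as control. Examined by brightfield light microscopy at 1000× magnification.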

[10] = system: U-937; test: Cell cycle arrest in human U937 cells assessed as increase in S and sub G1 phase accumulation at 1 uM; format: functional, cell-based
Outline: (§1)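 U937 cells treated 4 h or 24 h against DMSO vehicle, with 0.5 µM vinblastine sulfate as reference. Cells (2.0 × 10⁴) fixed in ice-cold 70% ethanol at -20 °C for 30 min to overnight. Stained 30 min at 37 °C with 40 µg/mL PI plus 100 µg/mL RNase A in PBS pH 7.4. DNA content read by flow cytometry and cell-cycle phase proportions calculated.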

[11] = system: U-937; test: Cell cycle arrest in human U937 cells assessed as increase in S and sub G1 phase accumulation at 2 uM; format: functional, cell-based; outline: as §1
[12] = target: Tubulin; test: Displacement of [3H]colchicine from tubulin by scintillation proximity assay; format: protein-complex assay, Homo sapiens
[13] = system: U-937; test: Activation of caspase in U937 cells after 5 hrs relative to staurosporine; format: cell-based; conditions: Homo sapiens
Outline: (§2)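 Cells exposed to test compound for 5 h at 37 °C; 2 µM staurosporine as positive control. Apo-ONE homogeneous caspase-3/7 reagent then added for 1 h at room temperature. Fluorescence read at excitation 485 nm, emission 520 nm. Values normalized to staurosporine. Means ± SE of one representative experiment run in triplicate.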

[14] = system: Jurkat; test: Activation of caspase in Jurkat cells after 5 hrs relative to staurosporine; format: cell-based; conditions: Homo sapiens; outline: as §2
[15] = system: U-937; test: Effect on stability of microtubules in U937 cells assessed as alteration of microtubule organisation at 1.7 uM after 24 hrs; format: functional, cell-based; conditions: Homo sapiens
Outline: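 U937 cells (2.2 × 10⁵/mL) seeded, held 24 h, then exposed 24 h to 0.78 µg/mL (1.7 µM) compound. Controls: 2 µM vinblastine or 2.5% DMSO. […] Cells washed in PBS and imaged by confocal microscopy, excitation 488 nm, emission 500–540 nm.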

Row | Compound | pIC50 [1] | pIC50 [2] | pIC50 [3] | pIC50 [5] | pIC50 [6] | pIC50 [7] | further results
1 | O=C1C(=O)N(Cc2ccc(-c3ccccc3)cc2)c2c(Br)cc(Br)cc21 | 5.31 | 6.08 | 6.13 | 6.12 | 5.69 | 5.92 | Activity [4]: Active; pIC50 [8]: 5.47
2 | CC(C)CCN1C(=O)C(=O)c2cc(Br)cc(Br)c21 | 5.13 |  | 5.46 | 5.62 |  |  | Activity [9]: Active
3 | C=CCN1C(=O)C(=O)c2cc(Br)cc(Br)c21 |  |  |  | 5.18 |  |  | 
4 | Cc1ccc(CN2C(=O)C(=O)c3cc(Br)cc(Br)c32)cc1 | 4.96 | 5.91 | 6.31 | 6.31 | 5.72 | 5.70 | Activity [10]: Active; Activity [4]: Active; Activity [11]: Active; pIC50 [8]: 5.34
5 | COc1ccc(CN2C(=O)C(=O)c3c(Br)cccc32)cc1 |  |  |  | < 4.44 |  |  | 
6 | COc1ccc(CN2C(=O)C(=O)c3cc(Br)ccc32)cc1 |  |  |  | < 4.44 |  |  | 
7 | COCCN1C(=O)C(=O)c2cc(Br)cc(Br)c21 | 5.18 |  | 5.05 | 5.46 |  |  | 
8 | O=C1C(=O)N(Cc2ccc(Br)cc2)c2c(Br)cc(Br)cc21 | 5.28 | 6.28 | 6.20 | 6.20 | 5.72 | 5.91 | pIC50 [8]: 5.46
9 | O=C1C(=O)N(Cc2ccc(C(F)(F)F)cc2)c2cc(Br)ccc21 |  |  | 5.28 | 5.28 |  |  | 
10 | COc1cccc(CN2C(=O)C(=O)c3cc(Br)cc(Br)c32)c1 | 5.63 |  | 5.70 | 5.75 |  |  | 
11 | O=C1C(=O)N(Cc2ccc(I)cc2)c2c(Br)cc(Br)cc21 | 5.37 | 5.47 | 6.24 | 5.64 | 5.53 | 5.62 | Activity [9]: Active; pIC50 [8]: 4.96
12 | O=C1C(=O)N(Cc2ccccc2[N+](=O)[O-])c2c(Br)cc(Br)cc21 | 5.50 |  |  | 5.64 |  |  | 
13 | CC[C@]1(O)C[C@@H]2CN(CCc3c([nH]c4ccccc34)[C@@](C(=O)OC)(c3cc4c(cc3OC)N(C)[C@H]3[C@@](O)(C(=O)OC)[C@H](OC(C)=O)[C@]5(CC)C=CCN6CC[C@]43[C@@H]65)C2)C1 [VINBLASTINE] |  |  |  | 5.16 |  |  | 
14 | COc1ccc(CN2C(=O)C(=O)c3cccc(Br)c32)cc1 |  |  |  | 4.75 |  |  | 
15 | O=C1C(=O)N(Cc2ccc(Cl)cc2)c2c(Br)cc(Br)cc21 | 5.41 | 5.74 | 6.30 | 6.01 | 5.56 | 5.77 | pIC50 [8]: 5.66
16 | O=C1C(=O)N(C/C=C/c2ccccc2)c2c(Br)cc(Br)cc21 | 5.11 |  | 5.85 | 5.63 |  |  | Activity [4]: Active; Activity [9]: Active
17 | COc1ccc(CN2C(=O)C(=O)c3ccccc32)cc1 |  |  |  | < 4.33 |  |  | 
18 | O=C1C(=O)N(Cc2ccc([N+](=O)[O-])cc2)c2c(Br)cc(Br)cc21 | 5.36 | 5.57 | 6.05 | 6.05 | 5.56 | 5.60 | 
19 | COC(=O)c1ccc(CN2C(=O)C(=O)c3cc(Br)cc(Br)c32)cc1 | 5.04 |  | 5.92 | 5.92 |  |  | 
20 | COc1ccc(CN2C(=O)C(=O)c3ccc(Br)cc32)cc1 |  |  |  | 4.47 |  |  | 
21 | O=C(O)c1ccc(CN2C(=O)C(=O)c3cc(Br)cc(Br)c32)cc1 | < 4.85 |  | < 4.85 | < 4.85 |  |  | 
22 | COc1cc(-c2ccc3c(c2)NC(=O)/C3=C\c2ccc[nH]2)ccc1O |  |  |  |  |  |  | pIC50 [12]: 6.89
23 | CC(C)(C)c1ccc(CN2C(=O)C(=O)c3cc(Br)cc(Br)c32)cc1 | 5.58 | 5.78 | 6.18 | 5.95 | 6.01 | 6.05 | Activity [9]: Active; pIC50 [8]: 5.51
24 | O=C1C(=O)N(Cc2ccccc2)c2c(Br)cc(Br)cc21 | 5.15 |  | 5.94 | 5.94 |  |  | 
25 | O=C1C(=O)N(Cc2ccc(C(F)(F)F)cc2)c2c(Br)cc(Br)cc21 | 5.15 | 6.08 | 6.16 | 6.10 | 6.27 | 5.90 | Activity [13]: Active; Activity [10]: Active; Activity [4]: Active; Activity [14]: Active; Activity [11]: Active; Activity [15]: Active; pIC50 [8]: 5.93

Source: ChEMBL document CHEMBL1148827, “An investigation into the cytotoxicity and mode of action of some novel N-alkyl-substituted isatins” (J Med Chem, 2007)
